APOBEC3G inh: APOBEC3G DNA deaminase inhibitors, primary screen, biochemical, fluorescence, single-stranded DNA substrate, uHTS. recombinant A3G, ssDNA deamination FAM/TAMRA fluorescence. inhibition, % at 20 µM. 0.28% of 330,000 active. AID 493012, 2011;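 active = inhibition of at least 40% at 20 µM, with no more than 30% in the related APOBEC3A deaminase screen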;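 also: plate controls were DMSO wells with A3G for no effect and wells lacking A3G enzyme for full effect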
PfG6PD inh: PfG6PD enzyme inhibitors, primary screen, biochemical, fluorescence intensity, uHTS | 0.78% of 350,000 active | glucose-6-phosphate dehydrogenase-6-phosphogluconolactonase (Plasmodium falciparum 3D7) | PfGluPho enzyme, NADPH resazurin-diaphorase fluorescence | AID 504690, 2011 | inhibition, % at 20 µM;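 active = inhibition reaching at least a set limit at 20 µM in the primary screen, cut at about 59% in these data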;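 also: 0% = DMSO wells with substrate and 100% = DMSO wells lacking glucose-6-phosphate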
HKDC1 inh: HKDC1 hexokinase inhibitors, primary screen, biochemical, fluorescence, uHTS | recombinant HKDC1, G6PDH/diaphorase resazurin coupled fluorescence | inhibition, % at 20 µM | 0.16% of 340,000 active;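 active = inhibition above about 35% when tested at 20 µM, limit read from the data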;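 also: plate controls were DMSO wells with enzyme for no effect and DMSO wells lacking enzyme for full effect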
Target sequence (Q2TB90 whole entry, looked up): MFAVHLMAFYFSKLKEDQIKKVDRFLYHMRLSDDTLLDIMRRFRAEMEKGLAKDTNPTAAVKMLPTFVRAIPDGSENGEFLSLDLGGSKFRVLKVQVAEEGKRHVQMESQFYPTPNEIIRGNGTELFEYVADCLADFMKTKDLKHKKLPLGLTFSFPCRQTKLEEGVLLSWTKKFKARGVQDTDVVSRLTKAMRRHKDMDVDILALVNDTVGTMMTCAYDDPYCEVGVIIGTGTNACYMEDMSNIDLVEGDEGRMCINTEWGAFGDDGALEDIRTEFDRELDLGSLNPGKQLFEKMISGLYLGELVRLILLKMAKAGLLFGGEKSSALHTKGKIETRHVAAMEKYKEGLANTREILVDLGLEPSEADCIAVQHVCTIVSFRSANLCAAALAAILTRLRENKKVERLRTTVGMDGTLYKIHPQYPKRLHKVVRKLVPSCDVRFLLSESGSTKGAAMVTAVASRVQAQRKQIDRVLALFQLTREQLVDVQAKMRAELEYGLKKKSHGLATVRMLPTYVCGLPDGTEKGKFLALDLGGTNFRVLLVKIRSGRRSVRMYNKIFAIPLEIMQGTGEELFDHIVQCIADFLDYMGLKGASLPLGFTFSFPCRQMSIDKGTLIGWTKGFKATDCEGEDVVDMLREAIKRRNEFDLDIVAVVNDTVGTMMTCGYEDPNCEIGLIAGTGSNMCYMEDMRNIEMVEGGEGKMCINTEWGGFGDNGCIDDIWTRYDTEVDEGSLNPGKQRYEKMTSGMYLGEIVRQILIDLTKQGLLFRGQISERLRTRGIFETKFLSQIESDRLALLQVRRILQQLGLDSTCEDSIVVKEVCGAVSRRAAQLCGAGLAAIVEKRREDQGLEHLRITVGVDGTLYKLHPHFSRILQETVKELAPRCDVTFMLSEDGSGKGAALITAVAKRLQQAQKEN
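Assay system: recombinant HKDC1 hexokinase; detection: coupled resazurin fluorescence, excitation 525 nm, emission 613 nm; benchmarks: DMSO-plus-enzyme-mix negative control, buffer-substituted positive control; compound dosing: single 20 µM dose; schedule: 90 min at room temperature in dark; also added: glucose plus 1 mM ATP as hexokinase substrates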
A3A deaminase: APOBEC3A ssDNA deaminase inhibitors, primary screen, selectivity assay for APOBEC3G inhibitor project, biochemical, FAM/TAMRA oligo cleavage fluorescence | AID 493011, 2011 | inhibition, % at 20 µM | DNA dC->dU-editing enzyme APOBEC-3A (Homo sapiens), P31941 | 0.41% of 330,000 active | recombinant A3A, FAM/TAMRA ssDNA deamination fluorescence;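 active = at least 40% inhibition at 20 µM here, with at most 30% in a related deaminase screen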;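 also: plate controls were A3A with DMSO for no effect and wells lacking A3A enzyme for full effect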
hiPSC survival: enhancers of single-cell hiPSC survival, primary screen, ATPlite luminescence | 100% = ROCK inhibitor wells, 0% = DMSO | survival enhancement, % at 20 µM | 0.044% of 360,000 active; in the data active = survival enhancement above about 18%;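 also: cells exposed to compounds for 16 hours before the ATP read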
A3A conf: APOBEC3A deaminase inhibitors, retest, confirmation, selectivity assay for APOBEC3G inhibitor project, biochemical, single concentration, fluorescence readout. shares compounds with A3A deaminase. recombinant A3A, ssDNA deaminase UDG fluorescence assay. inhibition, % at 20 µM. 63% of 1,400 active. AID 493151, 2011;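 active = inhibition reaching a set limit, 80% of the first screen's cutoff, at 20 µM in any replicate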;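 also: plate controls were DMSO wells with A3A for no effect and wells lacking A3A enzyme for full effect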
UDG A3A counter: E. coli UDG inhibitors, confirmation, counter-screen for APOBEC3A inhibitor project, biochemical, single concentration, fluorescence, FAM/TAMRA oligo; shares compounds with A3A deaminase; 1,000 tested, under 10 active; inhibition, % at 20 µM; UDG counterscreen, FAM/TAMRA uracil oligo fluorescence; AID 504714, 2011; call rule not given here
* = called active by the depositor; x = no result shown. Shown are actives, neighbours in structure and some others; about 1.4% of the full set was active somewhere.

SMILES | APOBEC3G inh | PfG6PD inh | HKDC1 inh | A3A deaminase | hiPSC survival | A3A conf | UDG A3A counter
COc1c2occc2c(OC)c2c(=O)cc(C)oc12 | 1 | -6 | -7 | -3 | 2 | x | x
Cc1ccc(S(=O)(=O)/N=C2/NC(=O)/C(=C/c3ccc(Br)o3)S2)cc1 | -6 | -17 | 4 | 52* | 0 | -5 | 1
c1ccc(Sc2cccc3ccccc23)c(CNC2=NCCN2)c1 | 18 | -3 | 1 | 58* | -2 | 75* | 2
CC1CCC(=NNC(=O)c2ccccc2-n2cccc2)CC1 (stereo not drawn) | -9 | 10 | -4 | -4 | 0 | x | x
O=C(COC(=O)c1cc2c(s1)CCC2)Nc1ccc(F)cc1 | 23 | -10 | 3 | 45* | 7 | 49* | 7
Cc1ccc(Cl)cc1N1CCN(c2cccc[n+]2C)CC1 | 24 | -15 | -4 | 46* | -1 | 26 | x
C=C1c2cc3c(cc2NC(=S)N1Cc1ccccc1)OCO3 | 15 | 12 | 4 | -3 | 0 | x | x
COC(=O)c1ccc(Cn2c(C)cc(C)[n+]2C)o1 | 29 | -8 | -6 | 52* | -3 | 72* | -3
CCCCCCCc1n[nH]c(=S)n1Cc1ccccc1 | -7 | 20 | 4 | -4 | 0 | x | x
CCOC(=O)c1c(NC(=O)COC(=O)c2nc(Cl)ccc2Cl)sc(C(=O)NC)c1C | -10 | 1 | -7 | -1 | 0 | x | x
Cc1ccc(/C=C/C(=O)NCc2cccs2)cc1 | -9 | 32 | 0 | -7 | 2 | x | x
Cc1ccc(Nc2nc(-c3ccc(S(=O)(=O)N4CCCC4)cc3)cs2)cc1C | -3 | 38 | -9 | 87* | -2 | -7 | 0
CCOc1cc(/C=C(\C#N)C(=O)NCC2CCCO2)ccc1OCC(N)=O (stereo not drawn) | 13 | 3 | -3 | 51* | 3 | 43* | -2
O=C(NCc1ccccc1Cl)c1cc(=O)[nH]c2ccccc12 | 3 | -21 | -3 | 52* | 0 | 15 | x
COc1ccc(CCCc2nnc(SCC(=O)Nc3ccc(C)c(C)c3)o2)cc1 | 27 | -1 | 2 | 50* | -1 | 72* | 4
COc1ccc(CCNC(=O)CSc2nc3ccsc3c(=O)n2Cc2ccccn2)cc1OC | x | -3 | x | x | -2 | x | x
COc1ccc(NC(=O)COc2ccc(/C=N/n3c(C)nnc3C)cc2OC)cc1 | -8 | -13 | 3 | -4 | -2 | x | x
CC(CSc1n[nH]c(=S)s1)c1ccccc1 (stereo not drawn) | x | 36 | -2 | x | -1 | x | x
COc1cc2c(cc1OC)C(c1ccccc1C(F)(F)F)CC(=O)N2 (stereo not drawn) | -1 | -3 | -2 | 2 | 1 | x | x
O=C(NCCC(=O)N1CCc2ccccc21)c1ccco1 | -12 | -14 | 2 | -4 | 0 | x | x
Oc1[nH]c2ccccc2c1N=Nc1nc(Nc2ccccc2)nc(N2CCOCC2)n1 | 12 | -7 | -1 | 44* | -1 | 17 | x
Cc1cc(C(=O)N/N=C/c2cc(Br)c(Br)o2)n[nH]1 | 16 | 1 | 7 | 58* | 0 | 37* | 0
CCNC(=O)Cn1cc(C#N)c2ccccc21 | 20 | -15 | -7 | 53* | -2 | 11 | x
CC[n+]1c(C)n(-c2ccccc2)c2ccc(C(=O)OC)cc21 | 12 | -4 | -5 | 44* | 0 | 40* | -3
COc1cc(OC)cc(N2C(=O)CSCC2=O)c1 | 8 | 0 | 1 | 4 | 0 | x | x
SMILES | APOBEC3G inh | PfG6PD inh | HKDC1 inh | A3A deaminase | hiPSC survival | A3A conf | UDG A3A counter
COCCN(C(=O)COC(=O)CNC(=O)c1cccs1)c1c(N)n(Cc2ccccc2)c(=O)[nH]c1=O | 9 | -9 | -3 | 53* | 1 | 50* | -3
COc1ccc(NC(=O)N(C)C[C@H]2OCCCC[C@H](C)Oc3ccc(NC(=O)Nc4ccc5c(c4)OCO5)cc3C(=O)N([C@@H](C)CO)C[C@@H]2C)cc1 | x | 35 | x | x | -2 | x | x
CC1CCN(Cc2c(O)ccc3c2O/C(=C\c2ccco2)C3=O)CC1 | 4 | 12 | 9 | 97* | 0 | 36* | -5
CC1(C)CN(c2cccc(-c3ccnc4ncnn34)c2)C1=O | -8 | -13 | -2 | 54* | 0 | -8 | -2
Cc1ccc(S(=O)(=O)N(C)C)cc1NC(=O)c1cc(C(C)(C)C)nn1Cc1ccccc1 | -1 | 19 | 5 | 2 | -1 | x | x
N#Cc1c(NC(=O)c2nc3ncccn3n2)sc2c1CCCCC2 | -1 | -24 | 1 | 0 | -2 | x | x
CNC(=O)CN(C1CCCCC1)S(=O)(=O)c1ccc(OC)c(Cl)c1 | 17 | 0 | -1 | 44* | 3 | 15 | x
CN(CC(=O)N1CCN(Cc2ccccc2)CC1)C(=O)Cc1ccc(Cl)c(Cl)c1 | 1 | -21 | 7 | 50* | -1 | 34* | -3
CCCc1cc(=O)oc2cc(OCc3cc(OC)c(OC)c(OC)c3)c(Cl)cc12 | -3 | 6 | 3 | 0 | 2 | x | x
O=C(Cn1c2[n+](c3ccc(C(F)(F)F)cc31)CCCCC2)Nc1ccccc1 | 23 | 3 | -6 | 60* | -1 | 62* | -2
Cc1ccc(CCCOC(=O)C[N+]2(C)CCOCC2)cc1 | 24 | 13 | -1 | 42* | -1 | 89* | 4
CC1CC1C(=O)Nc1ccc(S(=O)(=O)N2CCCCC2)cc1 (stereo not drawn) | -4 | 1 | 2 | -1 | 0 | x | x
O=C(COC(=O)/C=C/c1ccco1)Nc1ncc(C(F)(F)F)cc1Cl | 16 | 1 | 4 | 51* | -2 | 50* | 3
COCCN(C(=O)COC(=O)c1ccc(-c2ccccc2)cc1)c1c(N)n(Cc2ccccc2)c(=O)[nH]c1=O | x | -5 | -2 | x | 0 | x | x
CCC(C(=O)Nc1cccc(S(=O)(=O)N(C)c2ccccc2)c1)c1ccccc1 (stereo not drawn) | -2 | 14 | 0 | -2 | 2 | x | x
O=C(N/N=C/c1ccc(N2CCCCC2)o1)c1ccccc1 | x | 17 | 3 | x | -2 | x | x
CC(C)OCCCNC(=O)c1cn(C)c2ccc(S(=O)(=O)N(C)C3CCCCC3)cc2c1=O | -7 | 7 | -2 | -5 | 0 | x | x

Bioassay records: PubChem, Sanford-Burnham Center for Chemical Genomics
